Positions count from the first letter of the chain named. Entries after “also recorded” stand apart in the source; their conditions may differ.
What was measured:
[1] = molecular target: T1, GluRδ2^Wt (Rattus norvegicus, UniProt Q63226); test: Two-electrode voltage-clamp recordings in Xenopus oocytes expressing GluRδ2^Wt; type: cell-based
T1 sequence (Q63226 24-1007): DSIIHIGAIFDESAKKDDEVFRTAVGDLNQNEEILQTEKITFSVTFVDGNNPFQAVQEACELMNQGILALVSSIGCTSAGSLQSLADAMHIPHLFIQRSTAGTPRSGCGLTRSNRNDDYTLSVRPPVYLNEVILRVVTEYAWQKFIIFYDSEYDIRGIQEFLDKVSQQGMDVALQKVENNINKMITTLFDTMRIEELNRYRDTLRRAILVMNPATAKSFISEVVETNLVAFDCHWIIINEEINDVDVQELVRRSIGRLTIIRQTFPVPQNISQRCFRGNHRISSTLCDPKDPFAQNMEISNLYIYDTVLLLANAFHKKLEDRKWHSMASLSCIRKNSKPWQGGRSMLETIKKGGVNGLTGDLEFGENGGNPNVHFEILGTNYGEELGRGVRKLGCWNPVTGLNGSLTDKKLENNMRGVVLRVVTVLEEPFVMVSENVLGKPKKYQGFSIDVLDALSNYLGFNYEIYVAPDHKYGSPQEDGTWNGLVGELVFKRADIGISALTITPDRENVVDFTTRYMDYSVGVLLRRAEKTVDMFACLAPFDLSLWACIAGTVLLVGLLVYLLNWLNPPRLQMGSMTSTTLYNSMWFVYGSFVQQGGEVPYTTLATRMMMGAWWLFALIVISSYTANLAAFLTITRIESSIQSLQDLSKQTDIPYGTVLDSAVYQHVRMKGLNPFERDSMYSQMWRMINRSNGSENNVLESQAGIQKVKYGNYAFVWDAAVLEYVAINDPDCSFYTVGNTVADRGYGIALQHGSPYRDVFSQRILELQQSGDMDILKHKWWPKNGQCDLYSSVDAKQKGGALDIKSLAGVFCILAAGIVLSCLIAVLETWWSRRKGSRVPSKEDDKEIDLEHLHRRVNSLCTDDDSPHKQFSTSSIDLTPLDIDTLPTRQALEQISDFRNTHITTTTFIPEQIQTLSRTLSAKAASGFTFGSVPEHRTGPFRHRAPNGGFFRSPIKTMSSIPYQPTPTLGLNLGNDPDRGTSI
Procedure, shortened: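 Oocytes injected with wild-type receptor cRNA the day after excision and collagenase treatment. Two-electrode voltage clamp at −40 mV and 23°C, 24–72 h post-injection. Bath: 90 mM NaCl, 3 mM KCl, 0.5 mM BaCl2, 10 mM HEPES, pH 7.6. Ba2+ was replaced by 0.5 mM Mg2+, Zn2+, Mn2+, Sr2+ or Ca2+, or Ca2+ was raised stepwise. Choline or NMDG chloride kept osmolarity and Cl− constant. Baseline was current without Ca2+.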

[2] = molecular target: T2, GluRδ2^Wt P528C+L789C+C811S (Rattus norvegicus, UniProt Q63226, C811S/L789C/P528C); type: cell-based; conditions: data not shown
T2 sequence (Q63226 24-1007 P528C/L789C/C811S): T1 sequence (Q63226 24-1007) with P505C, L766C, C788S

[3] = molecular target: T1, GluRδ2^Wt; conditions: ref Naur et al., 2007; cited from earlier work

| SMILES | effect of divalent cation on currents at GluRδ2^Wt ([1]; 0.5 mM Ba^2+ exchanged with 0.5 mM of the divalent cation) | effect of extracellular Ca^2+ on baseline currents at GluRδ2^Wt ([1]; increasing concentrations of Ca^2+) | response to D-serine [2] | activation of currents at recombinant GluRδ2^Wt by D-serine [3] |
| --- | --- | --- | --- | --- |
| [Ca+2] [Ca^2+, calcium] | no changes were observed | insensitive; also recorded: did not induce current |  |  |
| N[C@H](CO)C(=O)O [D-serine] |  |  | Neither the C811S mutation nor the triple P528C+L789C+C811S mutation resulted in measurable responses | fails to activate currents |
